Measurements from ChEMBL document CHEMBL1142436, “Design and synthesis of 4-substituted indolo[3,2-e][1,2,3]triazolo[1,5-a]pyrimidine derivatives with antitumor activity” (2008).

How the values were obtained:
Type in all cases: functional
KM12 = test: Growth inhibition of human KM12 cells after 48 hrs; details: KM12, 48 h
Method in brief: (§1)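 NCI ~60-line screen. Cells were grown in RPMI 1640 with 5% FBS and 2 mM L-glutamine and plated at 5000–40000 cells/well. After a 24 h preincubation, five drug concentrations from DMSO stocks were added for 48 h at 37 °C. Cells were TCA-fixed, stained with SRB and read at 515 nm. GI50 was taken from time-zero and control absorbances and reported as pGI50.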

SF-295 = test: Growth inhibition of human SF295 cells after 48 hrs; details: SF-295, 48 h; method in brief: as §1
MCF7 = test: Growth inhibition of human MCF7 cells after 48 hrs; details: MCF7, 48 h; method in brief: as §1
K562 = test: Growth inhibition of human K562 cells after 48 hrs; details: K562, 48 h; method in brief: as §1
LOX IMVI = test: Growth inhibition of human LOXIMVI cells after 48 hrs; method in brief: as §1
HL-60 = test: Growth inhibition of human HL60 cells after 48 hrs; details: HL-60, 48 h; method in brief: as §1
TK-10 = test: Growth inhibition of human TK10 cells after 48 hrs; details: TK-10, 48 h
Method in brief: (§2)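 NCI 60-line screen: cells in RPMI 1640 with 5% FBS and 2 mM L-glutamine, plated at 5000–40000 cells/well, grown 24 h (37 °C, 5% CO₂), then exposed to five 10-fold or ½-log dilutions (DMSO stock) for 48 h. Fixed with TCA (final 10% for adherent cells, 16% for suspension cells), then SRB stained with absorbance at 515 nm. GI50 from percentage growth relative to time-zero and control wells.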

U-251 = test: Growth inhibition of human U251 cells after 48 hrs; details: U-251, 48 h; method in brief: as §2
SNB-19 = test: Growth inhibition of human SNB19 cells after 48 hrs; details: SNB-19, 48 h; method in brief: as §2
CCRF-CEM = test: Growth inhibition of human CCRF-CEM cells after 48 hrs; method in brief: as §1
T47D = test: Growth inhibition of human T47D cells after 48 hrs; method in brief: as §2
SK-MEL-28 = test: Growth inhibition of human SK-MEL28 cells after 48 hrs; details: SK-MEL-28, 48 h; method in brief: as §1
UACC-257 = test: Growth inhibition of human UACC257 cells after 48 hrs; details: UACC-257, 48 h; method in brief: as §2
NCI-H522 = test: Growth inhibition of human NCI-H522 cells after 48 hrs; details: NCI-H522, 48 h; method in brief: as §1
MDA-MB-435 = test: Growth inhibition of human MDA-MB435 cells after 48 hrs; details: MDA-MB-435, 48 h; method in brief: as §1
CAKI-1 = test: Growth inhibition of human CAKI1 cells after 48 hrs; details: CAKI-1, 48 h; method in brief: as §1
NCI-H23 = test: Growth inhibition of human NCI-H23 cells after 48 hrs; details: Homo sapiens, NCI-H23, 48 h; method in brief: as §1
M14 = test: Growth inhibition of human M14 cells after 48 hrs; details: M14, 48 h; method in brief: as §1
A549 = test: Growth inhibition of human A549 cells after 48 hrs; details: A549, 48 h; method in brief: as §1
UO-31 = test: Growth inhibition of human UO31 cells after 48 hrs; details: UO-31, 48 h; method in brief: as §2
HCT-116 = test: Growth inhibition of human HCT116 cells after 48 hrs; details: HCT-116, 48 h; method in brief: as §1
A498 = test: Growth inhibition of human A498 cells after 48 hrs; details: A498, 48 h; method in brief: as §1
[1] = Growth inhibition of human HS578T cells after 48 hrs; details: Hs-578T; method in brief: as §1
EKVX = test: Growth inhibition of human EKVX cells after 48 hrs; method in brief: as §1
NCI-H322M = test: Growth inhibition of human NCI-H322M cells after 48 hrs; method in brief: as §1
NCI-H226 = test: Growth inhibition of human NCI-H226 cells after 48 hrs; details: NCI-H226, 48 h; method in brief: as §1
ACHN = test: Growth inhibition of human ACHN cells after 48 hrs; method in brief: as §1
786-0 = test: Growth inhibition of human 786-0 cells after 48 hrs; details: 786-0, 48 h; method in brief: as §1
OVCAR-5 = test: Growth inhibition of human OVCAR5 cells after 48 hrs; details: OVCAR-5, 48 h; method in brief: as §1
OVCAR-3 = test: Growth inhibition of human OVCAR-3 cells after 48 hrs; details: OVCAR-3, 48 h; method in brief: as §1
OVCAR-4 = test: Growth inhibition of human OVCAR4 cells after 48 hrs; details: OVCAR-4, 48 h; method in brief: as §1
NCI-H460 = test: Growth inhibition of human NCI-H460 cells after 48 hrs; details: NCI-H460, 48 h; method in brief: as §1
IGROV-1 = test: Growth inhibition of human IGROV1 cells after 48 hrs; details: IGROV-1, 48 h; method in brief: as §1
MOLT-4 = test: Growth inhibition of human MOLT4 cells after 48 hrs; details: MOLT-4, 48 h; method in brief: as §1
[2] = read-out: Log LC50 (the source's name) (converted)

CCOC(=O)CNC(=O)CCCn1c(=O)c2c3ccccc3n(C)c2n2nnc(-c3ccccc3)c12
GI50 (KM12): > 50.1 µM | LC50 (KM12): > 50.1 µM | TGI (KM12; read-out: pTGI (converted)): > 50.1 µM | GI50 (SF-295): 4.79 µM | LC50 (SF-295): > 50.1 µM | TGI (SF-295; read-out: pTGI (converted)): 17.4 µM | GI50 (MCF7): 31.6 µM | LC50 (MCF7): > 50.1 µM | TGI (MCF7; read-out: pTGI (converted)): > 50.1 µM | GI50 (K562): 4.68 µM | LC50 (K562): > 50.1 µM | TGI (K562; read-out: pTGI (converted)): > 50.1 µM | GI50 (LOX IMVI): 25.1 µM | LC50 (lethal concentration, 50% cell kill) (LOX IMVI): > 50.1 µM | TGI (LOX IMVI; read-out: pTGI (converted)): > 50.1 µM | GI50 (HL-60): 20.4 µM | LC50 (HL-60): > 50.1 µM | TGI (HL-60; read-out: pTGI (converted)): > 50.1 µM | GI50 (TK-10): 8.71 µM | LC50 (TK-10): > 50.1 µM | TGI (TK-10; read-out: pTGI (converted)): 20.9 µM | GI50 (U-251): 4.17 µM | LC50 (U-251): 46.8 µM | TGI (U-251; read-out: pTGI (converted)): 14.5 µM | LC50 (SNB-19): 17 µM | GI50 (CCRF-CEM): 26.3 µM | LC50 (CCRF-CEM): > 50.1 µM | TGI (CCRF-CEM; read-out: pTGI (converted)): > 50.1 µM | GI50 (T47D): 43.7 µM | CC50 (T47D; [2]): > 50.1 µM | TGI (T47D; read-out: pTGI (converted)): > 50.1 µM | GI50 (SK-MEL-28): > 50.1 µM | LC50 (SK-MEL-28): > 50.1 µM | TGI (SK-MEL-28; read-out: pTGI (converted)): > 50.1 µM | GI50 (UACC-257): > 50.1 µM | LC50 (UACC-257): > 50.1 µM | TGI (UACC-257; read-out: pTGI (converted)): > 50.1 µM | GI50 (NCI-H522): 6.46 µM | LC50 (NCI-H522): > 50.1 µM | TGI (NCI-H522; read-out: pTGI (converted)): 20 µM | GI50 (MDA-MB-435): > 50.1 µM | LC50 (MDA-MB-435): 39.8 µM | TGI (MDA-MB-435; read-out: pTGI (converted)): 20 µM | GI50 (CAKI-1): 8.32 µM | LC50 (concentration killing 50% of cells) (CAKI-1): 47.9 µM | TGI (CAKI-1; read-out: pTGI (converted)): 20 µM | GI50 (NCI-H23): 11.7 µM | CC50 (NCI-H23; [2]): > 50.1 µM | TGI (NCI-H23; read-out: pTGI (converted)): > 50.1 µM | GI50 (M14): 18.6 µM | LC50 (M14): > 50.1 µM | TGI (M14; read-out: pTGI (converted)): > 50.1 µM | GI50 (A549): 33.1 µM | CC50 (A549; [2]): > 50.1 µM | TGI (A549; read-out: pTGI (converted)): > 50.1 µM | GI50 (UO-31): 47.9 µM | LC50 (UO-31): > 50.1 µM | TGI (UO-31; read-out: pTGI (converted)): > 50.1 µM | GI50 (HCT-116): 9.12 µM | LC50 (HCT-116): > 50.1 µM | TGI (HCT-116; read-out: pTGI (converted)): 27.5 µM | GI50 (A498): 7.59 µM | CC50 (A498; [2]): > 50.1 µM | TGI (A498; read-out: pTGI (converted)): 24.5 µM | GI50 [1]: 4.47 µM | LC50 (50% lethal concentration) [1]: > 50.1 µM | TGI ([1]; read-out: pTGI (converted)): > 50.1 µM | GI50 (EKVX): > 50.1 µM | LC50 (EKVX): > 50.1 µM | TGI (EKVX; read-out: pTGI (converted)): 20.4 µM | GI50 (NCI-H322M): > 50.1 µM | LC50 (NCI-H322M): > 50.1 µM | TGI (NCI-H322M; read-out: pTGI (converted)): > 50.1 µM | GI50 (NCI-H226): 25.1 µM | CC50 (NCI-H226; [2]): > 50.1 µM | TGI (NCI-H226; read-out: pTGI): > 50.1 µM | GI50 (ACHN): 9.33 µM | LC50 (ACHN): > 50.1 µM | TGI (ACHN; read-out: pTGI (converted)): 33.9 µM | GI50 (786-0): 5.13 µM | LC50 (786-0): > 50.1 µM | TGI (786-0; read-out: pTGI (converted)): 17.4 µM | GI50 (OVCAR-5): 27.5 µM | LC50 (concentration killing 50% of cells) (OVCAR-5): > 50.1 µM | TGI (OVCAR-5; read-out: pTGI (converted)): > 50.1 µM | GI50 (OVCAR-3): 12.6 µM | LC50 (OVCAR-3): > 50.1 µM | TGI (OVCAR-3; read-out: pTGI (converted)): 49 µM | GI50 (OVCAR-4): > 50.1 µM | LC50 (OVCAR-4): > 50.1 µM | TGI (OVCAR-4; read-out: pTGI (converted)): > 50.1 µM | GI50 (NCI-H460): > 50.1 µM | LC50 (NCI-H460): > 50.1 µM | TGI (NCI-H460; read-out: pTGI (converted)): > 50.1 µM | GI50 (IGROV-1): 8.91 µM | LC50 (IGROV-1): > 50.1 µM | TGI (IGROV-1; read-out: pTGI (converted)): 30.2 µM | GI50 (MOLT-4): > 50.1 µM | LC50 (MOLT-4): > 50.1 µM | TGI (MOLT-4; read-out: pTGI (converted)): > 50.1 µM
